Measurements as given in ChEMBL document CHEMBL1152796, “Azole antimicrobial pharmacophore-based tetrazoles: synthesis and biological evaluation as potential antimicrobial and anticonvulsant agents” (Bioorg Med Chem, 2009).
≈ marks a conversion by molar mass, not a printed value. Calls of active or inactive are those of the source. The rule behind the calls is not given here.

Columns and labels:
Mus musculus [1] = experiment: Anticonvulsant activity in Wister albino mouse assessed as protection against subcutaneous metrazole-induced seizures at 30 mg/kg, ip administered 30 mins before metrazole challenge measured after 30 mins; type: functional
Summary of the method: (§1)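 Wistar albino mice, either sex, 25–30 g, 3 months old, in groups of six. Compounds in DMSO were given ip at 30, 100 or 300 mg/kg; vehicle-only controls. After 30 min, metrazole 100 mg/kg in DMSO was injected sc at the posterior midline. Protection meant absence of any clonic spasm lasting ≥5 s; scored as protected/tested.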

Mus musculus [2] = experiment: Anticonvulsant activity in Wister albino mouse assessed as protection against subcutaneous metrazole-induced seizures at 100 mg/kg, ip administered 30 mins before metrazole challenge measured after 30 mins; type: functional; details: route intraperitoneal; summary of the method: as §1
Mus musculus [3] = experiment: Anticonvulsant activity in Wister albino mouse assessed as protection against subcutaneous metrazole-induced seizures at 300 mg/kg, ip administered 30 mins before metrazole challenge measured after 30 mins; type: functional; summary of the method: as §1
Mus musculus [4] = experiment: Anticonvulsant activity in Wister albino mouse assessed as protection against maximal electroshock-induced seizures at 100 mg/kg, ip administered 30 mins before metrazole challenge measured after 30 mins; type: functional; details: route intraperitoneal
Mus musculus [5] = experiment: Anticonvulsant activity in Wister albino mouse assessed as protection against maximal electroshock-induced seizures at 300 mg/kg, ip administered 30 mins before metrazole challenge measured after 30 mins; type: functional; details: route intraperitoneal
Staphylococcus aureus [6] = experiment: Antibacterial activity against Staphylococcus aureus ATCC 6538 after 24 to 48 hrs by twofold serial dilution method; type: functional
Summary of the method: (§2)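 Broth microdilution in Müller–Hinton broth. DMSO stocks at 800 were diluted twofold from 400 down to 6.25. Wells received 10^6 CFU/mL bacterial suspension and were incubated at 36 °C for 24–48 h, with controls. MIC was read per well. Duplicate assays; run only for compounds giving inhibition zones ≥14 mm.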

Bacillus subtilis [7] = experiment: Antibacterial activity against Bacillus subtilis NRRL B-14819 after 24 to 48 hrs by twofold serial dilution method; type: functional; summary of the method: as §2
Micrococcus luteus [8] = experiment: Antibacterial activity against Micrococcus luteus ATCC 21881 after 24 to 48 hrs by twofold serial dilution method; type: functional; summary of the method: as §2
Escherichia coli [9] = experiment: Antibacterial activity against Escherichia coli ATCC 25922 after 24 to 48 hrs by twofold serial dilution method; type: functional; summary of the method: as §2
Pseudomonas aeruginosa [10] = experiment: Antibacterial activity against Pseudomonas aeruginosa ATCC 27853 after 24 to 48 hrs by twofold serial dilution method; type: functional; summary of the method: as §2
Klebsiella pneumoniae [11] = experiment: Antibacterial activity against Klebsiella pneumoniae isolate after 24 to 48 hrs by twofold serial dilution method; type: functional; summary of the method: as §2
Candida tropicalis = experiment: Antifungal activity against Candida tropicalis isolate after 72 hrs by twofold serial dilution method; type: functional, organism-based
Pichia kudriavzevii = experiment: Antifungal activity against Candida krusei isolate after 72 hrs by twofold serial dilution method; type: functional, organism-based
Aspergillus niger = experiment: Antifungal activity against Aspergillus niger isolate after 72 hrs by twofold serial dilution method; type: functional, organism-based
Trichophyton rubrum = experiment: Antifungal activity against Trichophyton rubrum isolate after 72 hrs by twofold serial dilution method; type: functional, organism-based
Staphylococcus aureus [12] = experiment: Antibacterial activity against Staphylococcus aureus ATCC 6538 at 1 mg/mL after 24 hrs by agar diffusion method; type: functional; details: ATCC 6538, 24 h, read-out: Diameter of inhibition zone
Summary of the method: (§3)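 Agar disc diffusion: 5 mm sterile paper discs soaked in 1 mg/mL test solution in DMSO were placed on agar seeded with the organism, in triplicate, with a DMSO-only control. Bacterial plates were incubated at 37 °C for 24 h and fungal plates for 7 days. Read-out was the average inhibition-zone diameter in mm. Fungi were clinical isolates.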

Bacillus subtilis [13] = experiment: Antibacterial activity against Bacillus subtilis NRRL B-14819 at 1 mg/mL after 24 hrs by agar diffusion method; type: functional; details: read-out: Diameter of inhibition zone; summary of the method: as §3
Micrococcus luteus [14] = experiment: Antibacterial activity against Micrococcus luteus ATCC 21881 at 1 mg/mL after 24 hrs by agar diffusion method; type: functional; details: ATCC 21881, 24 h, read-out: Diameter of inhibition zone; summary of the method: as §3
Escherichia coli [15] = experiment: Antibacterial activity against Escherichia coli ATCC 25922 at 1 mg/mL after 24 hrs by agar diffusion method; type: functional; details: ATCC 25922, 24 h, read-out: Diameter of inhibition zone; summary of the method: as §3
Pseudomonas aeruginosa [16] = experiment: Antibacterial activity against Pseudomonas aeruginosa ATCC 27853 at 1 mg/mL after 24 hrs by agar diffusion method; type: functional; details: ATCC 27853, 24 h, read-out: Diameter of inhibition zone; summary of the method: as §3
Klebsiella pneumoniae [17] = experiment: Antibacterial activity against Klebsiella pneumoniae isolate at 1 mg/mL after 24 hrs by agar diffusion method; type: functional; details: read-out: Diameter of inhibition zone; summary of the method: as §3
Candida albicans [18] = experiment: Antifungal activity against Candida albicans isolate at 1 mg/mL after 7 days by twofold serial dilution method; type: functional; details: 168 h, read-out: Diameter of inhibition zone
Aspergillus fumigatus [19] = experiment: Antifungal activity against Aspergillus fumigatus isolate at 1 mg/mL after 7 days by agar diffusion method; type: functional; details: 168 h, read-out: Diameter of inhibition zone; summary of the method: as §3
Candida albicans [20] = experiment: Antifungal activity against Candida albicans isolate after 72 hrs by twofold serial dilution method; type: functional
Aspergillus fumigatus [21] = experiment: Antifungal activity against Aspergillus fumigatus isolate after 72 hrs by twofold serial dilution method; type: functional
Mus musculus [22] = experiment: Toxicity in Wister albino mouse assessed as death following tonic extension at 100 mg/kg, ip; type: organism-based; design: dose 100 mg/kg, route intraperitoneal; details: in vivo
Summary of the method: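 Wistar albino mice of either sex (25–30 g, 3 months), six per group. Compound was dissolved in DMSO and given ip 30 min before the maximal electroshock test, with solvent-only controls. Corneas received 0.5% xylocaine; 6 Hz, 0.2-ms pulses were given for 3 s at 6–64 mA. Animals were observed 30 min after dosing, and deaths following tonic extension were recorded.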

SMILES | Activity (Mus musculus [2]) [%] | Activity (Mus musculus [4]) [%] | MIC (Staphylococcus aureus [6]) [µg/mL] | MIC (Bacillus subtilis [7]) [µg/mL] | MIC (Micrococcus luteus [8]) [µg/mL] | MIC (Escherichia coli [9]) [µg/mL] | MIC (Pseudomonas aeruginosa [10]) [µg/mL] | MIC (Klebsiella pneumoniae [11]) [µg/mL] | Activity (Candida tropicalis) | Activity (Pichia kudriavzevii) | Activity (Aspergillus niger) | Activity (Trichophyton rubrum) | zone of inhibition at 1000 µg/mL (Staphylococcus aureus [12]) [mm] | zone of inhibition at 1000 µg/mL (Bacillus subtilis [13]) [mm] | zone of inhibition at 1000 µg/mL (Micrococcus luteus [14]) [mm] | zone of inhibition at 1000 µg/mL (Escherichia coli [15]) [mm] | zone of inhibition at 1000 µg/mL (Pseudomonas aeruginosa [16]) [mm] | zone of inhibition at 1000 µg/mL (Klebsiella pneumoniae [17]) [mm] | zone of inhibition at 1000 µg/mL (Candida albicans [18]) [mm] | zone of inhibition at 1000 µg/mL (Aspergillus fumigatus [19]) [mm] | also measured
O=C(Cn1nnnc1Cc1ccccc1)c1ccc(Cl)cc1 | 50 | 50 | – | – | – | – | – | – | – | – | – | – | – | – | – | – | – | – | – | – | Activity (Mus musculus [1]): 0%; Activity (Mus musculus [3]): 0%; Activity (Mus musculus [5]): 0%
O=C(COC(Cn1nnc(-c2ccccc2)n1)c1ccc(Cl)cc1)NNC(=S)Nc1ccccc1 (stereo not given) | 80 | 67 | 50 (≈ 98.4 µM) | 100 (≈ 197 µM) | ≥ 200 | ≥ 200 | ≥ 200 | ≥ 200 | inactive | inactive | inactive | inactive | ≥ 14 | ≥ 14 | ≥ 14 | ≥ 14 | ≥ 14 | ≥ 14 | ≥ 14 | ≥ 14 | Activity (Mus musculus [1]): 0%; Activity (Mus musculus [3]): 0%
Cc1cc(C)n(C(=O)COC(Cn2nnnc2Cc2ccccc2)c2ccc(Cl)cc2)n1 (stereo not given) | 0 | 0 | 25 (≈ 55.4 µM) | 50 (≈ 111 µM) | 50 (≈ 111 µM) | 100 (≈ 222 µM) | ≥ 200 | ≥ 200 | inactive | inactive | inactive | inactive | ≥ 14 | ≥ 14 | ≥ 14 | ≥ 14 | ≥ 14 | ≥ 14 | ≥ 14 | ≥ 14 | MIC (Candida albicans [20]): 100 µg/mL (≈ 222 µM); MIC (Aspergillus fumigatus [21]): ≥ 200 µg/mL
O=C(Cn1nnc(-c2ccccc2)n1)c1ccc(Cl)cc1 | 0 | 0 | – | – | – | – | – | – | – | – | – | – | – | – | – | – | – | – | – | – | Activity (Mus musculus [22]): Toxic
Sc1nnc(COC(Cn2nnnc2Cc2ccccc2)c2ccc(Cl)cc2)n1-c1ccccc1 (stereo not given) | 0 | 33 | 50 (≈ 99.2 µM) | 100 (≈ 198 µM) | ≥ 200 | 100 (≈ 198 µM) | ≥ 200 | ≥ 200 | inactive | inactive | inactive | inactive | ≥ 14 | ≥ 14 | ≥ 14 | ≥ 14 | ≥ 14 | ≥ 14 | ≥ 14 | ≥ 14 | MIC (Candida albicans [20]): 50 µg/mL (≈ 99.2 µM); MIC (Aspergillus fumigatus [21]): ≥ 200 µg/mL
OC(Cn1nnnc1Cc1ccccc1)c1ccc(Cl)cc1 (stereo not given) | 100 | 67 | – | – | – | – | – | – | – | – | – | – | – | – | – | – | – | – | – | – | Activity (Mus musculus [1]): 0%; Activity (Mus musculus [3]): 50%
Clc1ccc(C2Cn3nnnc3Cc3ccccc32)cc1 (stereo not given) | 0 | 33 | 50 (≈ 168 µM) | ≥ 200 | ≥ 200 | 50 (≈ 168 µM) | ≥ 200 | ≥ 200 | inactive | inactive | inactive | inactive | ≥ 14 | ≥ 14 | ≥ 14 | ≥ 14 | ≥ 14 | ≥ 14 | ≥ 14 | ≥ 14 | MIC (Candida albicans [20]): ≥ 200 µg/mL; MIC (Aspergillus fumigatus [21]): 25 µg/mL (≈ 84.2 µM)
